Source: ChEMBL document CHEMBL3259611, “Suppression of inflammatory responses by handelin, a guaianolide dimer from Chrysanthemum boreale, via downregulation of NF-κB signaling and pro-inflammatory cytokine production” (J Nat Prod, 2014)
Calls of active or inactive are those of the source. The calls are words filed in the database; no cut-off is given here.

Key:
Mus musculus [1] = test: Antiinflammatory activity in ICR mouse ear edema model assessed as inhibition of TPA-induced iNOS protein expression in ear tissue at 10 to 20 mg/kg, po administered 30 mins prior to TPA challenge measured after 4 hrs by Western blotting analysis relative to vehicle-treated control; assay type: functional, organism-based
In short: (§1)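 ICR mice (male, 18−20 g, 5 weeks old) dosed orally 30 min before TPA (1.0 μg in 20 μL acetone) was applied to inner and outer surfaces of the right ear. Killed by cervical dislocation after 4 h. Edema taken as the weight of a 5 mm punch biopsy of the right ear over the left. Ear homogenates were Western blotted for iNOS, COX-2 and IL-1β.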

[2] = biological target: Transcription factor p65 (Mus musculus) (UniProt Q04207); test: Inhibition of LPS-induced NF-kappaB p65 binding to DNA in mouse RAW264.7 cells at 10 to 40 uM after 1.5 hrs by spectrophotometry in presence of mutant oligonucleotide; assay type: cell-based
Transcription factor p65 (Mus musculus), sequence (Q04207 whole entry): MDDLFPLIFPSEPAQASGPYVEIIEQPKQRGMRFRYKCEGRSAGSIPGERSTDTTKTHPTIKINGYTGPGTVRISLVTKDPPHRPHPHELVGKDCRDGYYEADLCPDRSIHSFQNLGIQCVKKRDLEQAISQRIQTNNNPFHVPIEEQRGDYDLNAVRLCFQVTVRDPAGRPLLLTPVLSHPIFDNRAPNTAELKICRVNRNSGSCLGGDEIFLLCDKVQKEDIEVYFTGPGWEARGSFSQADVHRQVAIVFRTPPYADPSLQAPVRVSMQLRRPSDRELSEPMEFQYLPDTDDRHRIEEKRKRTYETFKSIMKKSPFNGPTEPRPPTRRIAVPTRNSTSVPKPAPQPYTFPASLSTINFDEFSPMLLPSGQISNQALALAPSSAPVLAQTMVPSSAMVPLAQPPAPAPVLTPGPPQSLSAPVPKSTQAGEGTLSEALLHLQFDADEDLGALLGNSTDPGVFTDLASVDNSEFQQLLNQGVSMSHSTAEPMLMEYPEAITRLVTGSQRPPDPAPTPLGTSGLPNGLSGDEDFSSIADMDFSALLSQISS

RAW264.7 [3] = test: Antiinflammatory activity in mouse RAW264.7 cells assessed as inhibition LPS-induced TNF-alpha mRNA expression at 40 uM after 4 hrs by RT-PCR analysis relative to control; assay type: functional
In short: (§2)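 RAW 264.7 cells stimulated with LPS (1 μg/mL) with or without compound for 4 h. Total RNA was isolated and cytokine mRNA was analysed by RT-PCR: 94 °C 4 min, then 25−30 cycles of 94/55/72 °C for 30 s each, then 72 °C 5 min. Products were run on 2% agarose and stained with SYBR-Safe. Triplicate, representative of three experiments.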

Rattus norvegicus [4] = test: Antiinflammatory activity in rat paw edema model assessed as inhibition of carrageenan-induced iNOS protein expression in paw tissue at 20 mg/kg, po administered 30 mins prior to carrageenan challenge measured after 6 hrs by Western blotting analysis relative to vehicle-treated control; assay type: functional, organism-based; parameters: dose 20 mg/kg
In short: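 SD rats received compound orally in 0.5% CMC-Na 30 min before subplantar injection of 0.1 mL 1% carrageenan in saline. Paws were removed at 6 h, homogenized, and iNOS, COX-2 and IL-1β were assessed by Western blot. Triplicate, representative of three experiments.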

Rattus norvegicus [5] = test: Antiinflammatory activity in rat paw edema model assessed as inhibition of carrageenan-induced paw edema at 10 mg/kg, po administered 30 mins prior to carrageenan challenge measured after 4 hrs relative to vehicle-treated control; assay type: functional
In short: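 Male SD rats (150−170 g) given compound orally in 0.5% CMC-Na 30 min before subplantar injection of 0.1 mL 1% carrageenan; the contralateral paw received saline. Paw volume was measured by plethysmometer from 0 to 6 h, with inhibition taken at 4 h versus vehicle. Mean ± SD, n = 6.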

RAW264.7 [6] = test: Antiinflammatory activity in mouse RAW264.7 cells assessed as inhibition LPS-induced TNF-alpha mRNA expression at 20 uM after 4 hrs by RT-PCR analysis relative to control; assay type: functional; in short: as §2
RAW264.7 [7] = test: Inhibition of LPS-induced NF-kappaB transcriptional activity in mouse RAW264.7 cells treated 2 hrs prior to LPS challenge measured after 16 hrs by SEAP reporter gene assay relative to control; assay type: cell-based
In short: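 NF-κB SEAP reporter assay in RAW 264.7 cells: 2 h compound pretreatment, then LPS for 16 h. Supernatants heated 65 °C for 5 min, then reacted with 2 M diethanolamine, 1 mM MgCl2 and 500 μM MUP for 1 h at 37 °C in the dark. Fluorescence read at ex 360/em 449 nm and normalized to protein. Expressed relative to vehicle control without LPS; triplicates.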

JNK1/JNK2 (Mus musculus) = JNK1/JNK2 (Mus musculus) (UniProt Q91Y86+Q9WTU6); test: Inhibition LPS-induced JNK1/2 phosphorylation at Thr183/[…] in mouse RAW264.7 cells at 10 uM administered 30 mins prior to LPS challenge measured after 30 mins by Western blotting analysis; assay type: cell-based
JNK1/JNK2 (Mus musculus), sequence (Q91Y86 whole entry, looked up): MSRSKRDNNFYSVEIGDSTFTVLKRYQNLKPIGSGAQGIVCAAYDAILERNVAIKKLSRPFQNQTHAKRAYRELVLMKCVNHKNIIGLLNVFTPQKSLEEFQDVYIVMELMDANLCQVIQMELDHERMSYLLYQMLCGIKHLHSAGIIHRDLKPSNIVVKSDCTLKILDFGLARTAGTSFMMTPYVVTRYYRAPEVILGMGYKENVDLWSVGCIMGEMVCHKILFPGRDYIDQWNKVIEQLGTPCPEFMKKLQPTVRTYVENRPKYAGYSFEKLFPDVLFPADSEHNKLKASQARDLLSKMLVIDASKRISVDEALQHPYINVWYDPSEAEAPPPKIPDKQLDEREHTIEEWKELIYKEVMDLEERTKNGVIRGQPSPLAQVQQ
JNK1/JNK2 (Mus musculus), sequence (Q9WTU6 whole entry, looked up): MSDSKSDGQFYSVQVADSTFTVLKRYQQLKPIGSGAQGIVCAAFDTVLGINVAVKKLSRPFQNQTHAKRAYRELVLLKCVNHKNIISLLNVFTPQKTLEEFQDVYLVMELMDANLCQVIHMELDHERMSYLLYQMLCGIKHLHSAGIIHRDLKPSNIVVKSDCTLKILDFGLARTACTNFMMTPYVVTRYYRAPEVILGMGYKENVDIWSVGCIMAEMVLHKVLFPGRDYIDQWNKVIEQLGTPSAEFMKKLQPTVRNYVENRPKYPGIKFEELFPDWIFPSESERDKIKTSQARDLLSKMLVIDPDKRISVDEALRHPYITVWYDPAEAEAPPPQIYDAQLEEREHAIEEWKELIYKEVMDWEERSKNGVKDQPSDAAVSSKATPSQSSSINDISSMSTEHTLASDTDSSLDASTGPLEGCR
In short: (§3)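 RAW 264.7 cells pretreated with compound for 30 min, then stimulated with LPS for 30 min. Protein extracts were Western blotted for phosphorylated ERK and JNK (SDS-PAGE, PVDF, ECL detection).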

RAW264.7 [8] = test: Antiinflammatory activity in mouse RAW264.7 cells assessed as inhibition of LPS-induced COX2 protein expression at 40 uM after 16 hrs by Western blotting analysis relative to control; assay type: functional
In short: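 RAW 264.7 cells given LPS (1 μg/mL) with or without compound for 16 h. Cell lysates were Western blotted for iNOS and COX-2 (6−15% SDS-PAGE, PVDF, ECL detection). Performed in triplicate.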

RAW264.7 [9] = test: Antiinflammatory activity in mouse RAW264.7 cells assessed as inhibition LPS-induced IL-1beta mRNA expression at 10 uM after 4 hrs by RT-PCR analysis relative to control; assay type: functional; in short: as §2
[10] = biological target: Transcription factor p65 (Mus musculus) (UniProt Q04207); test: Inhibition of LPS-induced NFkappaB P65 protein nuclear translocation in mouse RAW264.7 cells at 10 uM after 30 mins by Western blotting analysis relative to control; assay type: cell-based
In short: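 Macrophages were exposed to compound for 30 min before LPS stimulation, with proteins extracted 30 min later. Nuclear extracts were prepared in Tris/KCl/NP-40 lysis buffer, then 420 mM NaCl buffer, and the cytosolic fraction was kept for IκB-α. Western blot on PVDF with ECL detection. Tests in triplicate; representative of three separate experiments.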

RAW264.7 [11] = test: Antiinflammatory activity in mouse RAW264.7 cells assessed as inhibition of LPS-induced COX2 mRNA expression at 20 uM after 5 hrs by RT-PCR analysis relative to control; assay type: functional
In short: (§4)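 RAW 264.7 cells exposed to 1 μg/mL LPS with or without compound for 5 h. Total RNA was analysed by RT-PCR: 25−30 cycles with annealing at 55 °C. Products were separated on 2% agarose gel with SYBR-Safe staining. Experiments in triplicate.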

RAW264.7 [12] = test: Antiinflammatory activity in mouse RAW264.7 cells assessed as inhibition of LPS-induced nitric oxide production at 40 uM administered 30 mins prior to LPS challenge measured after 20 hrs by Griess assay relative to control; assay type: functional
In short: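 RAW 264.7 cells at 3 × 10^5 cells/mL in phenol red-free 10% FBS DMEM, pretreated for 30 min, then given 1 μg/mL LPS for 20 h. Nitrite in the medium was read by Griess reaction at 540 nm against a sodium nitrite standard curve. % inhibition was calculated versus vehicle control, and IC50 by nonlinear regression. Mean ± SD of triplicates.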

Mus musculus [13] = test: Antiinflammatory activity in ICR mouse ear edema model assessed as inhibition of TPA-induced ear edema at 20 mg/kg, po administered 30 mins prior to TPA challenge measured after 4 hrs relative to vehicle-treated control; assay type: functional; in short: as §1
RAW264.7 [14] = test: Antiinflammatory activity in mouse RAW264.7 cells assessed as inhibition of LPS-induced iNOS mRNA expression at 20 uM after 5 hrs by RT-PCR analysis relative to control; assay type: functional; in short: as §4
[15] = biological target: Mitogen-activated protein kinase 1 and 3 (ERK2 and ERK1) (Mus musculus) (UniProt P63085+Q63844); test: Inhibition LPS-induced ERK1/2 phosphorylation at Thr202/Tyr204 in mouse RAW264.7 cells at 40 uM administered 30 mins prior to LPS challenge measured after 30 mins by Western blotting analysis; assay type: cell-based; in short: as §3
Mitogen-activated protein kinase 1 and 3 (ERK2 and ERK1) (Mus musculus), sequence (P63085 whole entry, looked up): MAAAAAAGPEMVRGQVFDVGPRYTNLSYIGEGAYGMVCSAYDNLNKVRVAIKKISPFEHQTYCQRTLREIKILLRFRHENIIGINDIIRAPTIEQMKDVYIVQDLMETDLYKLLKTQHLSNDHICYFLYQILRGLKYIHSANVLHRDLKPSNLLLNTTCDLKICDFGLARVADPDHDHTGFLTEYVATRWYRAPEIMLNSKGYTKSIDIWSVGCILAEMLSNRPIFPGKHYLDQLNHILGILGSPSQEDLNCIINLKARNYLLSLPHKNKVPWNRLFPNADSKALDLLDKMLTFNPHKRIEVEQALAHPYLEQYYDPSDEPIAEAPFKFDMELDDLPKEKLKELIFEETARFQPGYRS
Mitogen-activated protein kinase 1 and 3 (ERK2 and ERK1) (Mus musculus), sequence (Q63844 whole entry, looked up): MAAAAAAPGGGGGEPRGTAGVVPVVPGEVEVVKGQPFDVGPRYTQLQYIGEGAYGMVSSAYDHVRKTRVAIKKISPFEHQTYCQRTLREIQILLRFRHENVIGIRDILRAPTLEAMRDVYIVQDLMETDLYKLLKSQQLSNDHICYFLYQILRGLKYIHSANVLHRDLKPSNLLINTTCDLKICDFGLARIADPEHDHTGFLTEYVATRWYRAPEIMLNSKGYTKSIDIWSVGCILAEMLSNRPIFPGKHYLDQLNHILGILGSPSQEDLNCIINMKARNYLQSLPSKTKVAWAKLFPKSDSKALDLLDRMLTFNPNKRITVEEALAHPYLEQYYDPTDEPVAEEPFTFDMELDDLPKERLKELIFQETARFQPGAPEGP

C=C1C(=O)O[C@@H]2[C@@H]3[C@@]4(C=C[C@@]3(C)[C@]3(C4)C(=O)O[C@@H]4[C@H]5C(C)=CC[C@H]5[C@](C)(O)C[C@H](OC(C)=O)[C@H]43)[C@](C)(O)CC[C@@H]12
inhibition (Mus musculus [1]): Active
inhibition [2]: Active
fold change (FC) (RAW264.7 [3]): 0.1
inhibition (Rattus norvegicus [4]): Active
inhibition in vivo at 10 mg/kg (Rattus norvegicus [5]): 22%
fold change (FC) (RAW264.7 [6]): 0.66
inhibition (RAW264.7 [7]): Active
fold change (FC) (JNK1/JNK2 (Mus musculus)): 0.71
inhibition (JNK1/JNK2 (Mus musculus)): Active
fold change (FC) (RAW264.7 [8]): 0.15
fold change (FC) (RAW264.7 [9]): 0.26
inhibition (RAW264.7 [9]): Active
inhibition [10]: Active
fold change (FC) (RAW264.7 [11]): 0.58
inhibition (INH) (RAW264.7 [12]): 98%
inhibition in vivo at 20 mg/kg (Mus musculus [13]): 56%
fold change (FC) (RAW264.7 [14]): 0.67
fold change (FC) [15]: 0.21
